Results as given in paper PMC12152739 (Chemical Science, 2025).
In brackets after ≈: the same amount, converted by molar mass. Read-outs that look alike come from different tables or passages of the source.

Assays:
VIM-2 [1] = target: T1, VIM-2 (Escherichia coli, UniProt Q5U7L7); assay: Steady-state hydrolysis kinetics and UV difference spectra with purified VIM-2; details: for hydrolysis monitored by UV difference spectroscopy: VIM-2, 200 : 1 S : E ratio, 220 nm to 300 nm
NDM-1 [2] = target: T2, NDM-1 (Klebsiella pneumoniae, UniProt C7C422); assay: Steady-state hydrolysis kinetics and UV difference spectra with purified NDM-1; type: biochemical; details: for hydrolysis monitored by UV difference spectroscopy: NDM-1, 200 : 1 S : E ratio, 220 nm to 300 nm; for K M: substrate hydrolysis by NDM-1, 30 °C, 10 mM HEPES, 200 mM NaCl pH 7.5, 20 μM ZnSO4
IMP-1 [3] = target: T3, IMP-1 (Serratia marcescens, UniProt P52699); assay: Steady-state hydrolysis kinetics and UV difference spectra with purified IMP-1; type: biochemical; details: for hydrolysis monitored by UV difference spectroscopy: IMP-1, 200 : 1 S : E ratio, 220 nm to 300 nm
NDM-5 [4] = target: T4, NDM-5 (Klebsiella pneumoniae, UniProt C7C422, M154L/V88L); details: CAZ hydrolysis by NDM-5; cited from earlier work
VIM-2 [5] = target: T1, VIM-2; details: CAZ hydrolysis by VIM-2, cited from earlier work
IMP-1 [6] = target: T3, IMP-1; details: CAZ hydrolysis by IMP-1; cited from earlier work
NDM-5 [7] = target: T4, NDM-5; assay: Steady-state hydrolysis kinetics with purified NDM-5; type: biochemical; details: FDC hydrolysis by NDM-5, 30 °C, pH 7.5
How it was run: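 Purified enzyme in 10 mM HEPES, 200 mM NaCl pH 7.5 with 20 μM ZnSO4, at 30 °C. Initial velocities of substrate hydrolysis followed at 259 nm, Δε259 = −9430 M−1 cm−1, 0.1 cm path cuvette. kcat and KM derived from these initial-rate measurements.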

IMP-1 [8] = target: T3, IMP-1; assay: Inhibition of nitrocefin hydrolysis by IMP-1; type: biochemical; details: 2 nM IMP-1, 5 min preincubation at 30 °C, 50 μM nitrocefin
How it was run: (§1)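 Recombinant MBL lacking its signal peptide, made in E. coli BL21(DE3) as His-tagged protein, Ni-affinity purified and TEV-cleaved (>95% pure). 2 nM enzyme preincubated 5 min at 30 °C with varied test compound, or its NDM-1 hydrolysis product, or none. Buffer: 10 mM HEPES, 200 mM NaCl pH 7.5, 20 μM ZnSO4. Nitrocefin 50 μM final; initial rates at 495 nm over 300 s. IC50 curves fitted; triplicate.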

[9] = system: E. coli DH10B cells harboring the pMBLe blaIMP-1 plasmid; assay: Broth microdilution MIC in ID-CAMHB, E. coli producing IMP-1; type: cell-based; details: Escherichia coli, higher levels of IMP-1 (IPTG-induced)
How it was run: (§2)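 Broth microdilution per CLSI in iron-depleted cation-adjusted Mueller–Hinton broth. DH10B carries the MBL gene on pMBLe with its native signal peptide under an IPTG-inducible promoter; inoculum in broth with 0–200 μM IPTG, final 5 × 10^5 CFU mL−1. Incubation 37 °C, 18 h; mode of three independent experiments. Enzyme levels by anti-strep-tag II immunoblot of drug-free growth wells, DnaK loading control.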

NDM-1 [10] = target: T2, NDM-1; assay: Inhibition of nitrocefin hydrolysis by NDM-1; type: biochemical; details: 2 nM NDM-1, 5 min preincubation at 30 °C, 50 μM nitrocefin
How it was run: as §1

VIM-2 [11] = target: T1, VIM-2; assay: Inhibition of nitrocefin hydrolysis by VIM-2; type: biochemical; details: 2 nM VIM-2, 5 min preincubation at 30 °C, 50 μM nitrocefin
How it was run: as §1

E. coli (blaNDM-5) = details: clinical E. coli before ten-fold increase in blaNDM-5 copy number; cited from earlier work
[12] = system: E. coli DH10B cells harboring the pMBLe blaNDM-1 plasmid; assay: Broth microdilution MIC in ID-CAMHB, E. coli producing NDM-1; type: cell-based
How it was run: as §2

CC(C)(O/N=C(\C(=O)N[C@@H]1C(=O)N2C(C(=O)[O-])=C(C[n+]3ccccc3)CS[C@H]12)c1csc(N)n1)C(=O)O [CAZ, ceftazidime]
hydrolysis monitored by UV difference spectroscopy (VIM-2 [1]): can turnover | hydrolysis monitored by UV difference spectroscopy (NDM-1 [2]): can turnover | K M (NDM-1 [2]): 45 ± 12 µM | hydrolysis monitored by UV difference spectroscopy (IMP-1 [3]): can turnover | K M (NDM-5 [4]): 86 ± 11 µM | k cat (NDM-5 [4]): 15 s⁻¹ | k cat /K M (NDM-5 [4]): 180000 M⁻¹ s⁻¹ | k cat /K M (VIM-2 [5]): 50000 M⁻¹ s⁻¹ | K M (VIM-2 [5]; standard deviations <10%): 72 µM | k cat (VIM-2 [5]; standard deviations <10%): 3.6 s⁻¹ | K M (IMP-1 [6]): 44 ± 3 µM | k cat (IMP-1 [6]): 8 ± 1 s⁻¹ | k cat /K M (IMP-1 [6]): 180000 M⁻¹ s⁻¹

CC(C)(O/N=C(\C(=O)N[C@@H]1C(=O)N2C(C(=O)[O-])=C(C[N+]3(CCNC(=O)c4ccc(O)c(O)c4Cl)CCCC3)CS[C@H]12)c1csc(N)n1)C(=O)O [FDC, cefiderocol]
K M (VIM-2 [1]; FDC hydrolysis by VIM-2, 30 °C, pH 7.5): 250 ± 80 µM | hydrolysis monitored by UV difference spectroscopy (VIM-2 [1]): negligible activity | hydrolysis monitored by UV difference spectroscopy (NDM-1 [2]): efficiently hydrolyzes | K M (NDM-1 [2]): 443 ± 59 µM | K M (IMP-1 [3]; FDC hydrolysis by IMP-1, 30 °C, pH 7.5): 300 ± 120 µM | hydrolysis monitored by UV difference spectroscopy (IMP-1 [3]): negligible activity | K M (NDM-5 [7]): 405 ± 40 µM | k cat (NDM-5 [7]): 75 ± 3 s⁻¹ | inhibition of nitrocefin hydrolysis activity (IMP-1 [8]): inhibited | MIC [9]: 0.06 µg/mL (≈ 0.0798 µM) | inhibition of nitrocefin hydrolysis activity (NDM-1 [10]): largely unperturbed | inhibition of nitrocefin hydrolysis activity (VIM-2 [11]): inhibited | MIC (E. coli (blaNDM-5)): 2 µg/mL (≈ 2.66 µM) | increase in MIC values ([12]; E. coli laboratory strain, NDM-1 overproduction vs basal level): 16 fold | MIC ([12]; Escherichia coli, ID-CAMHB, higher levels of NDM-1 (IPTG-induced)): 0.5 µg/mL (≈ 0.665 µM)
